Source: PubChem
EBNA-1 inh = blocks EBNA-1 binding to DNA; EBNA-1 DNA binding, fluorescence polarization; hit rate 0.34% among 300,000; AID 1950; inhibition, % at 14.8 µM; in the data active = inhibition above about 28%
core dimer inh = blocks dimerization of HCV core protein. TR-FRET GST/Flag-core106 dimerization, 1536-well. inhibition, % at 5 µM. hit rate 0.33% among 300,000. AID 1899;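 active = inhibition above the mean of all tested compounds plus 3 SD, set per screening campaign, cut at about 45% in these data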
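Material: Tagged HCV core106 pair (GST and Flag) | Amount: GST-core106 13.5 nM, Flag-core106 17 nM | Medium: KF-containing HEPES buffer, pH 7.45, DTT, CHAPS, BSA | Reagent: Eu donor and XL665 acceptor anti-tag antibodies | Schedule: 4 h at 22.5 °C | Technique: Time-resolved FRET, ex 340 nm, em 617 and 671 nm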
ZTA counter = blocks Epstein-Barr virus ZTA, an EBNA-1 counter-screen. P03206. ZTA-DNA binding, fluorescence polarization. inhibition, % at 11 µM. hit rate 0.15% among 320,000. AID 2234; in the data active = inhibition above about 33%
Target sequence (P03206 whole entry, looked up): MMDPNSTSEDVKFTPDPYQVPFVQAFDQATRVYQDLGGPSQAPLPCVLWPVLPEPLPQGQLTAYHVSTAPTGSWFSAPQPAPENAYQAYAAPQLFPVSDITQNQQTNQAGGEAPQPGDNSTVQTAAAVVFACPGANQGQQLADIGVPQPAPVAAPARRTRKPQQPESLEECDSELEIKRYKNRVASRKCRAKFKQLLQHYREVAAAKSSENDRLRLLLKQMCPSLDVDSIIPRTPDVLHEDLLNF
M18AAP inhibitor = blocks P. falciparum M18 aspartyl aminopeptidase; recombinant PfM18AAP, H-Glu-NHMec fluorogenic cleavage; inhibition, % at 7.35 µM; hit rate 1.2% among 290,000; AID 1822;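 active = inhibition above the campaign mean inhibition over all tested compounds plus 3 SD, cut at about 28% in these data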
ALR H2O2 inh = blocks human ALR sulfhydryl oxidase activity. P55789. purified ALR, DTT oxidation, H2O2 HRP-luminol luminescence. hit rate 3.8% among 290,000. inhibition, % (test concentration not listed). AID 485317;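 active = mean replicate inhibition above about 79%, with every replicate also reaching it, limit read from the data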
Target sequence (P55789 whole entry, looked up): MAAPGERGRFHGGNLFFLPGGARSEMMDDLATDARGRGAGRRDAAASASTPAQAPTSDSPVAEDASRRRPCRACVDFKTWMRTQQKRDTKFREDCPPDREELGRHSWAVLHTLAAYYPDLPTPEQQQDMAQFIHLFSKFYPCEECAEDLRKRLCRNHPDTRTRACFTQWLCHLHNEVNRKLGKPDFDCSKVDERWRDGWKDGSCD
NS3 helicase inh = HCV NS3 helicase inhibition; NS3 helicase DNA unwinding, Cy5 molecular beacon fluorescence; inhibition, % at 10.9 µM; AID 1800; hit rate 0.56% among 290,000;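 active = inhibition above the mean of all tested compounds plus 3 SD, set per campaign, cut at about 35% in these data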
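test system = hepatitis C virus NS3 helicase domain fragment enzyme | reagent = annealed dual-labelled DNA beacon duplex, ATP-started | times = 1 h at 25 °C | detection = Cy5 fluorescence, 0 and 60 min reads | read-out basis = percent inhibition from t60/t0 fluorescence ratio | control set = DMSO and thioflavine S | replication = one well per compound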
A number is an active result; i = inactive; nt = no result given. Rows were chosen to be rich in hits. Some 5.2% of all compounds tested hit in one or more screens of this group.

SMILES	EBNA-1 inh	core dimer inh	ZTA counter	M18AAP inhibitor	ALR H2O2 inh	NS3 helicase inh
COc1ccc(Br)cc1/C=N/NC(=O)CNC(=O)/C=C/c1ccccc1	i	i	i	i	nt	i
Cc1ccc(/C=C(\NC(=O)c2ccc(C)cc2)C(=O)NCCCn2ccnc2)cc1	i	i	i	i	i	i
Cn1c(=O)c(C(=O)COC(=O)c2cc(C3CC3)nc3ccccc23)c(N)n(Cc2ccccc2)c1=O	i	i	i	i	i	i
C=C1c2ccccc2NC(=S)N1Cc1ccc2c(c1)OCO2	i	i	i	32	i	i
CC1(CCCN2C(=O)c3ccccc3C2=O)OCCO1	i	i	i	nt	i	nt
CCC(C)(C)C1CCC2(CC1)NC(=O)N(CC(=O)NCCc1ccc(OC)c(OC)c1)C2=O (stereo not given)	nt	nt	i	nt	i	nt
Cc1ccc(CNCC(=O)Nc2ccc(N3CCOCC3)cc2)cc1	i	i	i	i	99	i
Cc1cccc(NC(=O)CSCC(=O)N(C)Cc2c(F)cccc2Cl)c1	i	i	i	nt	i	nt
Cc1ccc(OCC(=O)N2CCCCCCC2)cc1	i	i	i	i	i	i
Cc1nc2c(C(=O)NCCc3ccccc3)c[nH]n2c(=O)c1Cl	i	i	i	i	i	i
COc1ccc(-c2nc(CS(=O)CC(=O)NCC3CCCO3)c(C)o2)cc1 (stereo not given)	i	i	i	i	98	i
O=C(NNC(=O)c1cc2ccccc2cc1O)NC1CCCCC1	nt	nt	nt	29	i	i
O=C(Nc1ccnn1C1CCN(Cc2cccc(OCCO)c2)CC1)C1CC1	i	i	i	i	i	i
Cc1ccc(C(=O)NCC(=O)N2CCCCCCC2)cc1C	nt	nt	i	nt	i	nt
Cc1c(N=C/C=C2/N(C)c3ccccc3C2(C)C)c(=O)n(-c2ccccc2)n1C	i	i	i	i	99	i
CCOC(=O)C1=C(C)NC2=C(C(=O)CC(C)(C)C2)C1c1ccc2c(c1)CCCN2C (stereo not given)	i	i	i	i	99.1	i
CC(=O)Nc1ccc(C(=O)NCC(=O)OCc2c(F)cccc2Cl)cc1	i	i	i	i	i	i
COc1ccc(N2C(=O)C(C)C(Cc3ccc(C)cc3)C2=O)cc1 (stereo not given)	i	i	i	i	i	i
COc1ccc(-c2nc(CS(=O)(=O)CC(=O)NCc3cccc(F)c3)c(C)o2)cc1	i	i	i	i	97	i
COc1ccc(S(=O)(=O)NCC(c2ccc3c(c2)OCO3)N2CCOCC2)cc1 (stereo not given)	i	i	i	nt	i	nt
O=C(CSc1nccc(=O)[nH]1)N1CCN(c2ccccc2)CC1	i	i	i	i	92	i
Cc1cc(C)n(-c2ccc(Cl)c(C(=O)OCC(=O)N3CCCCC3C)n2)n1 (stereo not given)	i	i	i	nt	i	nt
O=C(CNS(=O)(=O)c1ccccc1)NCc1ccco1	i	i	i	i	nt	i
Cc1cc(/C=N/n2cnnc2)c(C)n1-c1cccc(Cl)c1	i	i	i	29	i	i
COc1cc(/C=C2\C(=O)NN(c3ccccc3)C2=O)ccc1OCC(N)=O	i	i	i	i	96	i
SMILES	EBNA-1 inh	core dimer inh	ZTA counter	M18AAP inhibitor	ALR H2O2 inh	NS3 helicase inh
Cc1cccc(C(=O)Nc2nnc(-c3ccncc3)o2)c1	i	i	i	i	97	i
CCc1nn(CC(=O)NCCCN2CCN(C)CC2)c(=O)c2cc3sccc3n12	i	i	i	i	i	i
CCc1nn(CC(=O)N2CC(C)CC(C)C2)c(=O)c2cccn12 (stereo not given)	i	i	i	i	i	i
CC(=O)N1CCN=C1SCc1ccccc1Cl	i	i	i	i	100.8	i
CCc1cccc(C)c1NC(=O)COC(=O)CSCc1ccccc1	nt	nt	nt	nt	i	nt
CN(Cc1cccc(Cl)c1Cl)C(=O)CCNC(=O)c1ccco1	nt	nt	nt	nt	i	nt
Cc1ccc2nc(SCC(=O)Nc3ccc(C)c([N+](=O)[O-])c3)[nH]c2c1	i	i	i	i	87	i
